The subject of one experiment is mAb against AZN (35D1D2). As to the kind of experiment: indirect competitive ELISA. The settings on record: ic-ELISA; for Cross-reactivity: CR = IC50 of AZN / IC50 of related analyte × 100; for IC50: coating antigen 0.23 and mAb 0.38 µg/mL. Type of experiment: binding, mouse.
A further experiment has as its system anti-AZN mAb. The experiment is described as follows: indirect ICA. Type of experiment: binding, mouse. The note with it: pork extract; strip reader standard curve. The method, boiled down:
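AZN standard spiked into treated pork samples at 8, 4, 2, 1, 0.5, 0.25 and 0 ng/g. A set amount of mAb is added to the sample well and held 5 min at room temperature before strip insertion. The T line is AZL-SA-OVA, the C line mouse IgG, and the conjugate pad AuNP-goat anti-mouse IgG.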

Each structure is given as a SMILES string. Values after ≈ are worked out from the molar mass of the structure shown.

In the experiment on mAb against AZN (35D1D2), `O=C(CCCN1CCN(c2ccccn2)CC1)c1ccc(F)cc1` [AZN, Azaperone] came in with a Cross-reactivity of 100% and an IC50 of 0.35 ng/mL (≈ 1.07 nM). The “IC50, indirect ICA” value in the experiment with anti-AZN mAb is 0.74 ng/g.
Consider `CC(C)NCC(O)COc1cccc2[nH]c3ccccc3c12` (stereo not drawn) [CAR, carazolol], for which, in the experiment with mAb against AZN (35D1D2), the Cross-reactivity was below 0.035% and the half-maximal inhibitory concentration (IC50) result is reported as “˃1000 ng/mL”.
The matching figures for `Cc1cccc(C)c1N=C1NCCCS1` [XYL, xylazine]: below 0.035% and “˃1000 ng/mL”.
In the case of `O=C(CCCN1CCC(O)(c2ccc(Cl)cc2)CC1)c1ccc(F)cc1` [HAL, haloperidol], the Cross-reactivity in the experiment with mAb against AZN (35D1D2) was below 0.035%.
Consider `O=C(CCCN1CC=C(n2c(=O)[nH]c3ccccc32)CC1)c1ccc(F)cc1` [DRO, Droperidol], for which, in the experiment on mAb against AZN (35D1D2), the Cross-reactivity is given as below 0.035% and the concentration for half-maximal inhibition (IC50) result is recorded as “˃1000 ng/mL”.
`CN(C)CCCN1c2ccccc2Sc2ccc(Cl)cc21` [CHL, Chlorpromazine]: in the experiment with mAb against AZN (35D1D2), the Cross-reactivity is below 0.035% and the IC50 entry was “˃1000 ng/mL”.

(Values after paper PMC9720522 (Food Chemistry: X, 2022).)
